From ChEMBL document CHEMBL1122032, “Dopaminergic activity of substituted 6-chloro-1-phenyl-2,3,4,5-tetrahydro-1H-3-benzazepines” (J Med Chem, 1982)
The source made the active and inactive calls. No cut-off for these calls is given here.

Key:
[1] = species on record: Canis familiaris; experiment: Renal blood flow was measured in dogs; Highly significant activity; format: functional, organism-based; conditions: Canis lupus familiaris; Kidney
[2] = species on record: Canis familiaris; experiment: Renal vascular resistance was calculated as the ratio of the mean arterial blood pressure / mean renal blood flow; I=Inactive; format: functional, organism-based; conditions: Canis lupus familiaris
[3] = tested on: Canis familiaris; experiment: Compound was evaluated for determining renal vascular resistance(iv) in dogs; format: functional, Canis lupus familiaris
How it was run: (§1)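 Secondary renal screen in anesthetized dogs: cumulative dose-response by infusing drug at progressively increasing rates, 5 min per dose level. RVR ED15 is the average minimum cumulative dose lowering RVR by 15%; maximum effect is the average maximum % fall in RVR. Selectivity ratios are separations between RVR ED15 and doses giving 30% change in iliac vascular resistance, 20% in MABP, 20% in HR.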

[4] = species on record: Canis familiaris; experiment: Compound was evaluated for average maximum percent decrease in renal vascular resistance in dogs; format: functional, Canis lupus familiaris; how it was run: as §1
[5] = species on record: Rattus norvegicus; experiment: Adenylase cyclase activity in rat striatal membranes at the concentration of 10e-5; format: functional; conditions: Striatum, Membrane
[6] = species on record: Rattus norvegicus; experiment: Adenylase cyclase activity in rat striatal membranes at the concentration of 10e-6; format: functional; conditions: Striatum, Membrane
[7] = tested on: Rattus norvegicus; experiment: Central dopaminergic activity against contralateral rotation(1000) in lesioned rats at the dose of 10 mg/kg (p.o.) in 2 h; format: functional; conditions: route oral
How it was run: (§2)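 Oral dosing in rats with substantia nigra lesions, scoring contralateral rotations. RD1000 is the minimum dose producing 1000 turns in 2 h.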

[8] = tested on: Rattus norvegicus; experiment: Central dopaminergic activity for minimum concentration which produced 500 rotations(ip) in 2 h; format: functional
How it was run: (§3)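 Rats with substantia nigra lesions scored for contralateral rotation after intraperitoneal dosing (routine), oral dosing for selected compounds, or intracaudal administration for intrinsic activity. RD500 and RD1000 are the minimum doses giving 500 and 1000 turns, respectively, in 2 h.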

[9] = Selectivity ratio of compound as ED15 relative to heart rate(HR) ED20; format: functional; how it was run: as §1
[10] = Selectivity ratio of compound as ratio of ED15 relative to mean arterial blood pressure(MABP) ED20; format: functional; how it was run: as §1
[11] = Selectivity ratio of Compound as ratio of ED15 relative to iliac vascular resistance(IVR) ED30; format: functional; how it was run: as §1
[12] = species on record: Canis familiaris; experiment: Renal vascular resistance was calculated as the ratio of the mean arterial blood pressure / mean renal blood flow; Highly significant activity; format: functional, organism-based; conditions: Canis lupus familiaris
[13] = tested on: Rattus norvegicus; experiment: Central dopaminergic activity against contralateral rotation(1000) in lesioned rats at the dose of 5.8(po) in 2 h; I=Inactive; format: functional, organism-based; how it was run: as §2
[14] = species on record: Canis familiaris; experiment: Renal blood flow was measured in dogs; Significant activity; format: functional, organism-based; conditions: Canis lupus familiaris; Kidney
[15] = tested on: Rattus norvegicus; experiment: Central dopaminergic activity for minimum concentration which produced 500 rotations at the dose of 2 mg/kg (i.p.) in 2 h; I=Inactive; format: functional, organism-based; set-up: dose 2 mg/kg; how it was run: as §3
[16] = species on record: Canis familiaris; experiment: Renal vascular resistance was calculated as the ratio of the mean arterial blood pressure / mean renal blood flow; Significant activity; format: functional, organism-based; conditions: Canis lupus familiaris
[17] = tested on: Rattus norvegicus; experiment: Central dopaminergic activity for minimum concentration which produced 500 rotations at the dose of 10 mg/kg (i.p.) in 2 h; I=Inactive; format: functional, organism-based; set-up: dose 10 mg/kg; how it was run: as §3
[18] = tested on: Rattus norvegicus; experiment: Central dopaminergic activity against contralateral rotation(1000) in lesioned rats(po) in 2 h; format: functional; how it was run: as §2
[19] = species on record: Rattus norvegicus; experiment: Adenylase cyclase activity in rat striatal membranes at the concentration of 10e-7; format: functional; conditions: Striatum, Membrane
[20] = species on record: Canis familiaris; experiment: Renal blood flow was measured in dogs; I=Inactive; format: functional, organism-based; conditions: Canis lupus familiaris; Kidney
[21] = tested on: Rattus norvegicus; experiment: Central dopaminergic activity against contralateral rotation(1000) in lesioned rats(po) in 2 hr at 10 mg/kg; I=Inactive; format: functional, organism-based; set-up: dose 10 mg/kg; how it was run: as §2
[22] = tested on: Rattus norvegicus; experiment: Central dopaminergic activity for minimum concentration which produced 500 rotations at the dose of 10 mg/kg (i.p.) in 2 h; format: functional; conditions: route intraperitoneal; how it was run: as §3

Row | DA response [5] | DA response [6] | Structure (SMILES) | RVR [2] | RVR ED15 [3] | Decrease RVR [4] | RD500 [8] | Ratio [9] | Ratio [10] | Ratio [11] | RBF [20] | other results
1 | 83% | 92% | Br.C=CCN1CCc2c(cc(O)c(O)c2Cl)C(c2cccc(Cl)c2)C1 (configuration not stated) | inactive | 0.022 mg/kg | 38% | 0.11 mg/kg | >6072 | >6072 | > 6070 | – | RBF [1]: Highly significant activity; RD1000 [7]: 1160 turns/2 h
2 | 64% | 59% | Br.Oc1cc2c(c(Cl)c1O)CCNCC2c1cccc(C(F)(F)F)c1 (configuration not stated) | – | 0.008 mg/kg | 44% | 0.71 mg/kg | 75 | >6072 | 10 | – | RBF [1]: Highly significant activity; RVR [12]: Significant activity; RD1000 [13]: inactive
3 | – | – | CCCN1CCc2c(cc(O)c(O)c2Cl)C(c2ccccc2)C1 (configuration not stated) | inactive | – | – | – | – | – | – | – | RBF [14]: Significant activity; RD500 [15]: inactive
4 | – | – | Br.Oc1cc2c(c(Cl)c1O)CCNCC2c1cc(Cl)c(O)c(Cl)c1 (configuration not stated) | – | 0.165 mg/kg | 18% | – | >37 | >37 | > 37 | – | RBF [14]: Significant activity; RVR [16]: Significant activity; RD500 [17]: inactive
5 | – | – | Br.Oc1ccc(C2CNCCc3c2cc(O)c(O)c3Cl)cc1Cl (configuration not stated) | inactive | 0.099 mg/kg | 56% | – | 0 | -3 | -1 | – | RBF [14]: Significant activity; RD500 [17]: inactive
6 | – | – | Br.Oc1ccc(C2CNCCc3c2cc(O)c(O)c3Cl)cc1Br (configuration not stated) | – | 0.002 mg/kg | 26% | – | >2995 | >2995 | 15 | – | –
7 | 64% | 51% | Cl.Oc1cc2c(c(Cl)c1O)CCN(Cc1cccs1)CC2c1ccccc1 (configuration not stated) | – | – | – | 0.063 mg/kg | – | – | – | – | RBF [14]: Significant activity; RVR [16]: Significant activity; RD1000 [18]: 5.8 mg/kg
8 | 94% | – | Br.Cc1cccc(C2CNCCc3c2cc(O)c(O)c3Cl)c1 (configuration not stated) | – | 0.015 mg/kg | 56% | 0.47 mg/kg | 7 | >6072 | 1 | – | RBF [1]: Highly significant activity; RVR [12]: Significant activity; DA response [19]: 76%
9 | 13% | 22% | Br.CN1CCc2c(cc(O)c(O)c2Cl)C(c2cccc(Cl)c2)C1 (configuration not stated) | inactive | – | – | 0.03 mg/kg | – | – | – | inactive | RD1000 [18]: 3.2 mg/kg
10 | – | – | C=CCN1CCc2c(cc(OC(C)=O)c(OC(C)=O)c2Cl)C(c2ccccc2)C1.Cl (configuration not stated) | – | – | – | 0.03 mg/kg | – | – | – | – | RD1000 [21]: inactive
11 | – | – | CC(=O)Oc1cc2c(c(Cl)c1OC(C)=O)CCN(C)CC2c1ccccc1.Cl (configuration not stated) | inactive | – | – | 0.025 mg/kg | – | – | – | inactive | RD1000 [18]: 2.2 mg/kg
12 | 14% | 15% | Br.Cc1cccc(C2CN(C)CCc3c2cc(O)c(O)c3Cl)c1 (configuration not stated) | inactive | – | – | 0.041 mg/kg | – | – | – | inactive | RD1000 [18]: 2 mg/kg
13 | 90% | 85% | Br.CCCCN1CCc2c(cc(O)c(O)c2Cl)C(c2ccccc2)C1 (configuration not stated) | inactive | – | – | – | – | – | – | inactive | Contralateral turns in 2 h [22]: 611 turns/2 h
14 | 55% | 30% | Br.Cc1ccccc1C1CNCCc2c1cc(O)c(O)c2Cl (configuration not stated) | inactive | – | – | – | – | – | – | inactive | Contralateral turns in 2 h [22]: 663 turns/2 h
15 | – | – | CC(=O)Oc1cc2c(c(Cl)c1OC(C)=O)CCNCC2c1ccccc1 (configuration not stated) | – | – | – | – | – | – | – | – | RBF [1]: Highly significant activity; RVR [12]: Significant activity
